The record followed here is ChEMBL document CHEMBL1128325, “Microsphere formation in a series of derivatized alpha-amino acids: properties, molecular modeling, and oral delivery of salmon calcitonin” (J Med Chem, 1995).

The nature of this data set: Partition coefficient (logP). It is filed as physicochemical. To be noted: octanol/water. The method, boiled down:
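Computed rather than measured: derived from the reported experimental log P values of the parent amino acids by adding fragment constants for the N-substituent.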

For the compound `O=C(O)CCC(NC(=O)c1ccccc1)C(=O)O` (stereo unspecified), the lipophilicity (logP) (read-out: logP) was -2.29. For the compound `O=C(NCCCCC(NC(=O)c1ccccc1)C(=O)O)c1ccccc1` (stereo unspecified), the logP (read-out: logP) is -1.22. On the same count and under the same terms, under `NCCCCC(NC(=O)c1ccccc1)C(=O)O` (stereo unspecified) stands -2.02.

Take `CC(C)CC(NS(=O)(=O)c1ccccc1)C(=O)O` (stereo unspecified): the log partition coefficient (logP) (read-out: logP) is -1.69. Consider `CC(C)CC(NC(=O)c1ccccc1)C(=O)O` (stereo unspecified), for which the logP (read-out: logP) was -0.91. Same read-out and setting: then `O=C(O)C(Cc1ccccc1)NS(=O)(=O)c1ccccc1` (stereo unspecified), with -1.41; and `O=C(NC(Cc1ccccc1)C(=O)O)c1ccccc1` (stereo unspecified), with -0.63. Same read-out and setting: under `O=CNC(Cc1ccccc1)C(=O)O` (stereo unspecified) stands -1.21; under `NC(=O)C(Cc1ccccc1)NC(=O)c1ccccc1` (stereo unspecified), -1.89.

Take `O=C(O)C(CO)NS(=O)(=O)c1ccccc1` (stereo unspecified): the logP (read-out: logP) is -3.98. The same measure, in the same setting: under `O=C([O-])CNC(=O)c1ccccc1.[Na+]` stands -2.68.

In the case of `NCCCCC(NS(=O)(=O)c1ccccc1)C(=O)O` (stereo unspecified), the logP (read-out: logP) is -2.8. The same measure, in the same setting: then `O=C(NCCCC(NC(=O)c1ccccc1)C(=O)O)c1ccccc1` (stereo unspecified), with -1.29; and `CNC(Cc1ccccc1)C(=O)O` (stereo unspecified), with -0.93; and `O=C(NC(Cc1ccccc1)C(=O)O)c1ccccc1O` (stereo unspecified), with -0.53. As for `O=C(NC(Cc1ccccc1)C(=O)O)C1CCCC1` (stereo unspecified), for the setting “read-out: logP”, the logP was -0.77. Still for that read-out and setting: then `CC(C)C(NS(=O)(=O)c1ccccc1)C(=O)O` (stereo unspecified), with -1.8.

Consider `O=C(NC(Cc1ccccc1)C(=O)O)OCc1ccccc1` (stereo unspecified), for which the logP (read-out: logP) was -1.11. Same read-out and setting: then `CC(=O)NC(Cc1ccccc1)C(N)=O` (stereo unspecified), with -1.76; and `NCCCC(NC(=O)c1ccccc1)C(=O)O` (stereo unspecified), with -2.09.

As for `O=C(NC(Cc1ccc(O)cc1)C(=O)O)c1ccccc1` (stereo unspecified), the logP (read-out: logP) was -2.24. The same measure, in the same setting: then `CN(C)C(Cc1ccccc1)C(=O)O` (stereo unspecified), with -0.43. Same read-out and setting: then `O=C(CC(=O)c1ccccc1)NC(Cc1ccccc1)C(=O)O` (stereo unspecified), with -1.34; and `O=C(O)CC(NC(=O)c1ccccc1)C(=O)O` (stereo unspecified), with -2.79.

In the case of `O=C(Cc1ccccc1)NC(Cc1ccccc1)C(=O)O` (stereo unspecified), the logP (read-out: logP) is -0.13.

Regarding `CC(C)C(NC(=O)c1ccccc1)C(=O)O` (stereo unspecified), the logP (read-out: logP) was -1.3.

Regarding `COC(=O)C(Cc1ccccc1)NC(=O)c1ccccc1` (stereo unspecified), the logP (read-out: logP) is -0.13. Same read-out and setting: under `O=C(NC(Cc1ccccc1)C(=O)O)C1CCCCC1` (stereo unspecified) stands -0.27; under `CC(NC(=O)c1ccccc1)C(=O)O` (stereo unspecified), -2.14; under `COC(=O)C(Cc1ccccc1)NC(C)=O` (stereo unspecified), -0.2. Consider `CC(=O)NC(Cc1ccccc1)C(=O)O` (stereo unspecified) [AFALANINE], for which the logP is given as -0.7.
